From ChEMBL document CHEMBL1158781, “Indole alkaloids and other constituents of Rauwolfia serpentina” (J Nat Prod, 2005)
The source made the active and inactive calls. No cut-off for these calls is given here.

Experiments:
[1] = (§1) Inhibition of human recombinant DNA topoisomerase-2
Outline: (§2)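 Recombinant human topo II (2 units) relaxing supercoiled pUC19 DNA (0.25 µg). Inhibitor added in 10% DMSO; 30 min at 37 °C. Stopped with sarkosyl loading buffer, run on 1% agarose in TAE, EtBr stain, conversion to relaxed form scored under UV.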

[2] = species on record: Homo sapiens; test: as §1; outline: as §2
[3] = biological target: T1, DNA topoisomerase 1 (Homo sapiens) (UniProt P11387); test: (§3) Inhibition of human recombinant DNA topoisomerase1
T1 sequence (whole entry): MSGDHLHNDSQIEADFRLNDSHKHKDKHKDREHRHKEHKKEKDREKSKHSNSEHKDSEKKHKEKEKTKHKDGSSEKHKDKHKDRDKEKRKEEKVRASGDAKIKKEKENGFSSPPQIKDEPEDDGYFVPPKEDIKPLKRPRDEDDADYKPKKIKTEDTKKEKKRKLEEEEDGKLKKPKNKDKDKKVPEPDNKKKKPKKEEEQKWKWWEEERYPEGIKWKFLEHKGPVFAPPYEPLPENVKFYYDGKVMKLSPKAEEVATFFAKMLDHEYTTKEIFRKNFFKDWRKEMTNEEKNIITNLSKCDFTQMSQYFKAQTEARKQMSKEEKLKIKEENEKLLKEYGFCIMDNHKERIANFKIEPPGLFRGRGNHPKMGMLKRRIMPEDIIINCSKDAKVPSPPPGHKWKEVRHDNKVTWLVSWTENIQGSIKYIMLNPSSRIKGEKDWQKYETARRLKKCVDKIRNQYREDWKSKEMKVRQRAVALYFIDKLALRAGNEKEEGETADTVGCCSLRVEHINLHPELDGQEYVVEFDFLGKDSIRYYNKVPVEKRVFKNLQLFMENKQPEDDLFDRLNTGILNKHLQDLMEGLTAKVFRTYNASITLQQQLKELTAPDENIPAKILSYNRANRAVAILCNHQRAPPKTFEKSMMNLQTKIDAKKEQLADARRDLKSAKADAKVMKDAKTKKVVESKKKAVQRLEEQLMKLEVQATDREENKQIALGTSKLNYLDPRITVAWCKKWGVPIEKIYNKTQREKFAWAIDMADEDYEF
Outline: (§4)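 Recombinant human topo I (2 units) relaxing pBR322 DNA (0.25 µg). Buffer: 10 mM Tris-HCl pH 7.9, 1 mM EDTA, 150 mM NaCl, 0.1% BSA, 0.1 mM spermidine, 5% glycerol. Inhibitor added in 10% DMSO; 30 min at 37 °C. Sarkosyl stop, 1% agarose/TAE gel, EtBr stain, relaxed DNA seen under UV.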

[4] = biological target: T2, DNA topoisomerase 1 (Homo sapiens, UniProt P11387); test: as §3; outline: as §4
T2 sequence (P11387 whole entry): T1 sequence (whole entry)

[5] = tested on: HL-60; test: Cytotoxicity against human HL60 cells by MTT assay; assay type: functional, cell-based
Outline: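 HL-60 human promyelocytic leukemia cells grown in RPMI 1640 with 10% FBS, penicillin and streptomycin at 37 °C under 5% CO2. Cells plated at 3 × 10^5 per well with a range of alkaloid concentrations. Compounds supplied as 10 mM PBS stocks and diluted into growth medium just before use. Survival read out by MTT.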

Row | SMILES | IC50 [1] [µM] | Activity [2] | Activity [3] | IC50 [4] [µM] | Activity [5] | IC50 [5] [µM]
1 | COC(=O)[C@@H]1[C@H]2C[C@H]3c4[nH]c5ccccc5c4CCN3C[C@@H]2CC[C@@H]1O [YOHIMBINE] | 125 | inactive | inactive | 30 | inactive | 84
2 | COC(=O)[C@H]1[C@H]2C[C@@H]3c4[nH]c5cc(OC)ccc5c4CCN3C[C@H]2C[C@@H](OC(=O)/C=C/c2cc(OC)c(OC)c(OC)c2)[C@@H]1OC | – | inactive | inactive | – | inactive | –
3 | O=C(O)[C@H]1[C@H]2C[C@@H]3c4[nH]c5ccccc5c4CCN3C[C@H]2CC[C@@H]1O [ISORAUHIMBINIC ACID] | 175 | – | – | 40 | – | 125
4 | COc1cc([C@@H]2c3cc4c(cc3[C@@H](O[C@@H]3O[C@@H]5CO[C@@H](C)O[C@H]5[C@H](O)[C@H]3O)[C@H]3COC(=O)[C@H]23)OCO4)cc(OC)c1O [ETOPOSIDE] | 40 | – | – | > 1000 | – | 150
5 | CC[C@@]1(O)C(=O)OCc2c1cc1n(c2=O)Cc2cc3ccccc3nc2-1 [CAMPTOTHECIN] | > 1000 | – | – | – | – | 130
6 | COC(=O)[C@H]1[C@H]2C[C@@H]3c4[nH]c5ccccc5c4CCN3C[C@H]2CC(O)[C@@H]1O (stereo partly specified) | – | inactive | inactive | – | inactive | –
7 | COC(=O)[C@H]1[C@H]2C[C@@H]3c4[nH]c5cc(OC)ccc5c4CCN3C[C@H]2C[C@@H](OC(=O)c2cc(OC)c(OC)c(OC)c2)[C@@H]1OC [RESERPINE] | 20 | – | – | 160 | – | 67
8 | COC(=O)[C@H]1[C@H]2C[C@@H]3c4[nH]c5ccccc5c4CCN3C[C@H]2CC[C@@H]1O | – | inactive | inactive | – | inactive | –
